TAAR1 antag: antagonists of human TAAR1. CHO RD-HGA16 TAAR1, Fluo-8 calcium fluorescence, antagonist. inhibition, % at 3 µM. 360,000 compounds, 1.5% hits. AID 624466;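 active means inhibition above a per-plate cutoff, the mean inhibition of test compounds on that plate plus 3 SD, cut at about 49% in these data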;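 further: 0% = DMSO plus EC80 beta-PEA response and 100% = DMSO alone without agonist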
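Assay system: RD-HGA16 CHO cells with stable hTAAR1 and Gα16 / Reagent: EC80 β-phenethylamine stimulus / Doses: 3 µM, single point / Timing: dye loading 75 min at 37 °C, then 30 min room temperature / Measured by: Fluo-8 intracellular calcium dye fluorescence, real-time kinetic reads / Controls: vehicle wells and EC80 agonist wells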
OX1R antag-1: blocks the human orexin 1 receptor; 330,000 compounds, 0.43% hits; inhibition, % at 5 µM; O43613; CHO/OX1R cells, Fluo-8 calcium fluorescence, orexin A;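 active means inhibition above its plate's threshold, mean inhibition of all tested compounds on the plate plus 3 SD, cut at about 37% in these data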;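 further: 0% = orexin A challenge wells and 100% = SB-334867-A antagonist wells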
Target sequence (O43613 whole entry, looked up): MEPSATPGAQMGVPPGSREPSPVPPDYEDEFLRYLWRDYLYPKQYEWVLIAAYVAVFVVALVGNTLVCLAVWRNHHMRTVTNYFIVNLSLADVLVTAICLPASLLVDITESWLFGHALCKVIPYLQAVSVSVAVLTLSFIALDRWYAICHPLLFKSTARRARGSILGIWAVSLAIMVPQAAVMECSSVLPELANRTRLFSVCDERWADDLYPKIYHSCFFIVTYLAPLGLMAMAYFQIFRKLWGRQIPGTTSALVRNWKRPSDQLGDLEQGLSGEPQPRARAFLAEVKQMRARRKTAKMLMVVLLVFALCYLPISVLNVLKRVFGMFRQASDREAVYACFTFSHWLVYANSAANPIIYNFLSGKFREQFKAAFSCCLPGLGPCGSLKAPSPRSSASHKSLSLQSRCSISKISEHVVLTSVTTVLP
GPR7 antagonist: human neuropeptides B/W receptor 1 antagonism; AID 1861; GPR7-expressing cells, fluorescence antagonist assay; inhibition, % at 4.4 µM; P48145; 290,000 compounds, 1.1% hits; in the data active means inhibition above about 16%, passing the limit was not always enough;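 further: cells stimulated with the agonist NPW; 0% = agonist with vehicle and 100% = vehicle without agonist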
Target sequence (P48145 whole entry, looked up): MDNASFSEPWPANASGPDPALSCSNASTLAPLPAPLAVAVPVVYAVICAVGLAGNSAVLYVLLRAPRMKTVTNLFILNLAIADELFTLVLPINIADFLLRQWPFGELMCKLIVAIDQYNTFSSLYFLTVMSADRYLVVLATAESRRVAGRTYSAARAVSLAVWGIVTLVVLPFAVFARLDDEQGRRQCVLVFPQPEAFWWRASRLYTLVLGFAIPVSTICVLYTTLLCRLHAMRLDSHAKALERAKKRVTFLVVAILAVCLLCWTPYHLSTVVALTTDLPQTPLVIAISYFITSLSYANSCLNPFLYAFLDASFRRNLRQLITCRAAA
TAAR1 agonist: human TAAR1 agonism | Q96RJ0 | CHO RD-HGA16 TAAR1, Fluo-8 calcium fluorescence; vehicle wells 0%, saturating PEA agonist 100% | activation, % at 3 µM | 360,000 compounds, 0.99% hits;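 active means activation above the mean activation of all test compounds in the run plus 3 SD, cut at about 38% in these data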
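Assay system – CHO-derived RD-HGA16 cells with stable Gα16 and human TAAR1 · Compound dosing – one-point dosing at 3 µM (nominal) · Incubation – 17-24 h seeding, 75 min 37 °C dye, 30 min RT · Measured by – kinetic Fluo-8 calcium fluorescence · Control set – DMSO vehicle as 0%, PEA at EC100 as 100% · Repeats – single well for each compound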
CHO parental Ca: counter-screen: ATP calcium response change in parental CHO cells. parental CHO-K1, ATP-induced calcium, Fluo-8 fluorescence. inhibition, % at 5.6 µM. 330,000 compounds, 0.63% hits. AID 463079;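 active means inhibition above that plate's mean sample inhibition plus 3 SD, cut at about 26% in these data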;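 further: 0% = ATP-challenged DMSO wells and 100% = DMSO wells without ATP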
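Test system: parental CHO cells; detection: calcium-sensitive Fluo-8 fluorescence; evaluation: percent inhibition of calcium signal; also added: ATP as calcium-mobilizing challenge; repeats: one well per compound; control set: ATP-challenged DMSO wells low, unchallenged DMSO wells high; compound: single nominal dose of 5.6 µM per compound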
OX1R antag-2: OX1R (human) antagonism. O43613. AID 485270. OX1R-expressing cells, FRET antagonist read-out. inhibition, % at 6.6 µM. 330,000 compounds, 1.8% hits; in the data active means inhibition mostly above about 38%, no sharp cut-off; inactive means mostly below about 40%;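 further: 0% = agonist challenge alone and 100% = reference antagonist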
GPR7 antag cf: confirmation of human GPR7 antagonists; GPR7-expressing cells, calcium fluorescence antagonist mode; AID 1952; inhibition, % at 4.4 µM; shares compounds with GPR7 antagonist; 2,400 compounds, 52% hits; in the data active means inhibition above about 24%;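 further: stimulated with the GPR7 agonist NPW; 0% = agonist plus vehicle and 100% = vehicle alone without agonist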
MCHR1 antag: counter-screen for GPR7 antagonists: antagonists of human MCHR1; shares compounds with GPR7 antagonist; MCHR1-expressing cells, fluorescence antagonist assay; inhibition, % at 4.4 µM; 2,400 compounds, 62% hits; AID 2148; in the data active means inhibition above about 22%;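 further: 0% = vehicle with agonist and 100% = vehicle without agonist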
* = called active by the depositor; x = not tested or not shown. Rows were chosen to be rich in hits. Some 4.6% of all compounds tested hit in one or more screens of this group.

SMILES | TAAR1 antag | OX1R antag-1 | GPR7 antagonist | TAAR1 agonist | CHO parental Ca | OX1R antag-2 | GPR7 antag cf | MCHR1 antag
CCN1C(=O)C(CC(=O)Nc2ccc(F)cc2)N(CCCN2CCN(c3ccc(F)cc3)CC2)C1=S (stereo not drawn) | 52.8* | -7.3 | 33.3* | 29.7 | -2.8 | 8.8 | 28.7* | 62.1*
S=C(NC1CCCCC1)N(CCc1ccccc1)CCc1ccccc1 | 1.4 | -22.6 | 10.2 | 8.3 | -8.7 | 24.0 | x | x
COc1cccc(CC2(CO)CCCN(Cc3c(C)cc(C)cc3-n3cccn3)C2)c1 (stereo not drawn) | 5.7 | -33.8 | x | 1.1 | -12.5 | 8.2 | x | 9.4
COCCN(C(=O)c1csnn1)C(C(=O)NC1CCCC1)c1ccccc1 (stereo not drawn) | 8.7 | -23.8 | 44.5* | -1.2 | -17.7 | 15.1 | 1.3 | -6.3
COC(=O)C1CCCCN1C(=O)c1ccc2oc(C(C)C)nc2c1 (stereo not drawn) | 2.5 | -46.2 | 25.8* | -0.6 | 2.3 | 24.1 | 6.4 | 2.7
Cc1ccc(S(=O)(=O)NCc2ccc3c(c2)OCO3)cc1C | 9.7 | -9.6 | 12.9 | -1.7 | 1.0 | 33.5 | x | x
O=C(N/N=C/c1ccc2c(c1)OCO2)c1cccc2ccccc12 | -15.8 | -12.8 | 9.2 | 1.0 | -12.9 | 17.4 | x | x
CCCOc1ccc(N2C(=O)CC(N3CCN(c4nc5ccccc5s4)CC3)C2=O)cc1 (stereo not drawn) | 0.6 | -23.9 | 41.8* | 5.9 | -32.2 | 15.5 | -2.8 | 33.5*
CCOC(=O)C1(Cc2ccc(Cl)cc2)CCN(C(=O)c2ccoc2)CC1 | 9.2 | -27.8 | 1.6 | 1.8 | -13.7 | 24.1 | x | x
CCCCCCCCCCOC(=O)Cn1c(COc2cccc(C)c2)[n+](C)c2ccccc21 | 65.1* | 74.9* | 45.2* | 41.6* | 65.3* | 16.6 | 67.7* | 85.3*
Cc1nn(Cc2ccc(F)cc2)c(C)c1NC(=O)c1cnn2c1NC(c1ccccc1)CC2C(F)(F)F (stereo not drawn) | x | -5.8 | 23.5* | x | 8.8 | 5.0 | 18.0 | 11.3
COc1cccc(C(=O)CC(C(=O)O)c2ccc(Cl)cc2)c1 (stereo not drawn) | -18.6 | -19.2 | 1.9 | -0.2 | -7.6 | 4.7 | x | x
Cc1ccc(-c2csc(NC(=O)c3ccc(Br)cc3)c2C(=O)O)cc1 | 23.6 | -18.5 | 40.0* | -1.2 | 1.9 | 10.4 | 62.3* | 45.8*
N#CCSc1ncnc2c1cnn2CCO | -1.8 | -7.0 | -13.3 | 3.4 | -1.0 | -0.8 | x | x
CN1C(=O)c2ccc(NC(=O)c3c(C(=O)O)cccc3[N+](=O)[O-])cc2C1=O | -22.4 | 10.3 | -5.5 | -0.2 | -0.3 | 12.3 | x | x
CCCCCCCCCCOC(=O)Cn1c(COc2ccccc2)[n+](C)c2ccccc21 | 35.2 | 72.5* | 71.3* | 30.9 | 62.3* | 10.9 | 77.4* | 93.6*
N#Cc1ccc(CN2CCN(CC(=O)NCCc3ccc(Cl)cc3Cl)CC2)cc1 | 10.3 | -23.7 | 21.5* | 8.6 | -21.0 | 6.0 | 30.6* | 8.3
CC(OC(=O)CCCNC(=O)c1ccc(Cl)cc1)C(=O)N(C)Cc1ccccc1 (stereo not drawn) | -14.4 | -15.1 | 34.5* | 2.6 | -13.2 | 30.3 | -2.2 | 4.5
COc1cccc(CNCCc2c[nH]c3ccccc23)c1OCc1ccccc1 | 53.9* | 10.1 | 56.1* | 19.3 | 17.9 | 5.8 | 59.9* | 67.2*
O=S1(=O)CC(N2CCC(Cc3ccccc3)CC2)CN1C1CCCC1 (stereo not drawn) | -15.8 | x | x | 2.4 | x | x | x | x
CCOc1ccc(N2C(=O)c3ccc(C(=O)OCc4c(C)noc4C)cc3C2=O)cc1 | -6.9 | -17.9 | 1.8 | 10.6 | -4.7 | 6.1 | x | x
CC(=O)c1ccc(S(=O)(=O)N2CCC(NC(=O)Nc3cccc(F)c3)CC2)cc1 | 48.2 | -16.1 | -1.8 | 13.7 | -5.9 | -0.2 | x | x
CCOc1ccccc1NC(=O)C(NCC1(N2CCCCC2)CCCCC1)c1ccccc1 (stereo not drawn) | -10.3 | -33.9 | 27.6* | 11.6 | -25.9 | 4.3 | 24.6* | 13.8
O/N=C(\c1ccccn1)C1CC1c1ccccc1 (stereo not drawn) | -1.2 | -12.7 | -10.4 | -1.6 | -3.9 | 17.5 | x | x
Nc1[nH]c(C(=O)c2ccc(Br)cc2)c(-c2ccc(Br)cc2)c1C(=O)NCc1ccc(-c2ccccc2)cc1 | -8.4 | x | x | 0.9 | x | x | x | x
SMILES | TAAR1 antag | OX1R antag-1 | GPR7 antagonist | TAAR1 agonist | CHO parental Ca | OX1R antag-2 | GPR7 antag cf | MCHR1 antag
COC(=O)C[C@@H]1C=C[C@H](NC(=O)Cc2ccccn2)[C@@H](CO)O1 | 2.6 | x | x | 1.2 | x | x | x | x
O=C(CC1S/C(=N/N=C/c2c[nH]c3ccc(OCc4ccccc4)cc23)NC1=O)Nc1ccccc1 (stereo not drawn) | -1.4 | -10.4 | -15.5 | 5.7 | 6.6 | -1.8 | x | x
CC1(NC(=O)Cn2cc(C(F)(F)F)ccc2=O)CCS(=O)(=O)C1 (stereo not drawn) | -8.9 | -11.4 | x | -0.7 | -1.9 | -1.9 | x | x
O=C(N/N=C/c1cc([N+](=O)[O-])ccc1O)c1cccc2ccccc12 | -2.9 | 12.6 | 26.8* | -1.4 | 28.2 | 31.8 | 4.6 | 6.8
COC(=O)C1=C(C)N(Cc2ccccc2)C(=NCc2cc(OC)c(OC)c(OC)c2)N[C@H]1c1cccc(F)c1 | x | -33.6 | 10.6 | x | -29.3 | 25.0 | x | x
CC(C)n1nc(CC(=O)O)c2ccccc2c1=O | 15.6 | 8.6 | -4.9 | 0.9 | 0.9 | 20.6 | x | x
C/C(=N/NC(=O)CCc1ccccc1)c1ccc2c(c1)OCO2 | -18.9 | x | 25.7* | 0.5 | x | x | 2.1 | -3.1
COc1ccc(C(CCNCc2ccc(N(C)C)cc2)C(C)C)cc1 (stereo not drawn) | 1.1 | -3.7 | 23.8* | 10.5 | -9.0 | 7.7 | 21.9 | 49.6*
CCOc1ccc(S(=O)(=O)Nc2nc3ccccc3nc2-n2ccc(=NC(=O)c3ccccc3C)cc2)cc1 | -18.6 | 0.1 | 22.9* | 11.8 | -6.3 | 3.2 | -7.7 | -1.5
CSCC[C@H](NC(=O)OC(C)(C)C)c1nnc(SCC(=O)Nc2ccc(C)cc2C)o1 | -15.2 | -30.3 | 6.2 | 1.9 | -18.3 | 8.8 | x | x
CC(C)(C)OC(=O)N1CCC(c2c(C(=O)NCC3CCN(C4CCCC4)C3)cnn2-c2ccccc2Cl)CC1 (stereo not drawn) | 6.6 | -33.9 | 44.4* | 16.0 | -12.8 | -4.5 | 49.1* | 22.6*
CCOc1ccc(NS(=O)(=O)c2ccc(C(=O)N(C)CC(=O)Nc3ccc(OC)cc3)cc2)cc1 | -10.9 | -13.1 | x | 1.6 | 5.5 | 20.0 | x | x
CN(CC(=O)NCc1ccccc1Cl)S(=O)(=O)c1cccs1 | -10.5 | -17.7 | 1.7 | 0.9 | -15.6 | 16.1 | x | x
O=C(Nc1nc2ccccc2s1)C1CCN(S(=O)(=O)c2cc([N+](=O)[O-])ccc2Cl)CC1 | 45.8 | 51.2* | 31.9* | 7.6 | 79.6* | 84.0* | 75.2* | 74.6*
CNC[C@@H](Cc1ccccc1)NC[C@@H](CC1CCCCC1)NCCCc1ccccc1 | 33.2 | -6.3 | 64.7* | 35.2 | 8.2 | 13.5 | 81.8* | 93.0*
